Calls of active or inactive are those of the source. The calls are words filed in the database; no cut-off is given here.
How the values were obtained:
[1] = system: SK-BR-3; test: Cytotoxicity against human SKBR3 cells assessed as growth inhibition at 100 uM after 18 hrs by capillary-based flow cytometric analysis; format: functional, cell-based
In short: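 Short-term viability: SKBR3 cells exposed overnight under the same conditions as the surface-HER2 screen, then stained with a DNA-staining viability reagent; viable cell number counted by capillary flow cytometry.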

[2] = molecular target: T1, Heat shock protein HSP90 (Homo sapiens, UniProt P07900+P08238); test: Inhibition of HSP90 in human MCF7 cells assessed as depletion of total HER2 protein level at 50 uM after 18 hrs by Western blot analysis relative to control; format: cell-based
In short: (§1)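 MCF-7 cells at 70% confluence treated 18 h; floating plus trypsinized cells pooled, lysed in NP-40 buffer (pH 7.4) with protease/phosphatase inhibitors; 20 µg protein on 7.5% SDS-PAGE, nitrocellulose, milk block; probed for HER2 (2.0 µg/mL monoclonal) or HSP72, alkaline-phosphatase secondary, NBT/BCIP development; Ponceau S loading check.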

[3] = system: MCF7; test: Cytotoxicity against ER-positive human MCF7 cells expressing low level of HER2 after 3 days by MTT assay; format: functional, cell-based; conditions: MCF7, 72 h
In short: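 MCF-7 seeded 2,000 cells/well, serial dilutions added after 24 h, 72 h exposure; MTT at 500 µg/mL final, 3 h at 37 °C, formazan dissolved in DMSO, absorbance 570 nm minus 650 nm background. Triplicates, at least two experiments; IC50 = concentration cutting viable signal by 50% of DMSO control.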

[4] = molecular target: T1, Heat shock protein HSP90; test: Inhibition of HSP90 in human SKBR3 cells assessed as depletion of cell surface HER2 protein level at 100 uM after 18 hrs by immunofluorescence-based flow cytometric analysis relative to control; conditions: SK-BR-3
In short: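 SKBR3 cells treated 18 h at 100 µM (controls: DMSO, GA 0.5 µM, NB 500 µM), trypsinized, blocked in goat serum/PBA (pH 7.6) on ice, anti-HER2 20 µg/mL 30 min then Alexa 488 secondary 2 µg/mL 20 min on ice; mean fluorescence intensity by flow cytometry, isotype antibody control.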

[5] = molecular target: T1, Heat shock protein HSP90; test: Inhibition of HSP90 in human MCF7 cells assessed as depletion of cell surface HER2 protein level after 18 hrs by flow cytometry
[6] = system: SK-BR-3; test: Cytotoxicity against ER-negative human SKBR3 cells expressing high level of HER2 after 3 days by MTT assay; format: functional, cell-based; conditions: SK-BR-3, 72 h
In short: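 SKBR3 cells in RPMI 1640 with 10% FBS exposed to serial dilutions for 3 days; MTT dye-reduction read-out of relative viable cell number. IC50 taken as concentration giving 50% reduction versus DMSO-treated cells.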

[7] = system: SK-BR-3; test: Cell cycle arrest in human SKBR3 cells assessed as accumulation at subG1 phase at 1000 uM after 48 hrs by flow cytometric analysis (reference value: 7 +/- 1%); format: functional
[8] = organism: Mus musculus; test: Inhibition of HSP90 in mouse 3T3-Y9-B12 cells assessed as activation of HSF1 at 1000 uM after overnight incubation by GFP reporter gene assay relative to control; format: cell-based
In short: (§2)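 3T3-Y9-B12 mouse fibroblasts carrying a GFP gene under a minimal heat-shock element; near-confluent monolayers given serial dilutions in triplicate wells overnight, DMSO ≤0.25% vehicle, GA 0.5 µM positive control; after PBS wash, fluorescence at 485/525 nm, normalized to DMSO.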

[9] = system: SK-BR-3; test: Cell cycle arrest in human SKBR3 cells assessed as accumulation at G2/M phase at 1000 uM after 48 hrs by flow cytometric analysis (reference value: 21 +/- 1%); format: functional
[10] = system: SK-BR-3; test: Cell cycle arrest in human SKBR3 cells assessed as accumulation at G0/G1 phase at 1000 uM after 48 hrs by flow cytometric analysis (reference value: 54 +/- 2%); format: functional
[11] = system: SK-BR-3; test: Cell cycle arrest in human SKBR3 cells assessed as accumulation at S phase at 1000 uM after 48 hrs by flow cytometric analysis (reference value: 19 +/- 6%); format: functional
[12] = organism: Oryctolagus cuniculus; test: Inhibition of HSP90 in rabbit reticulocyte lysate assessed as inhibition of heat-denatured luciferase refolding after 30 mins by luminescence plate reader analysis
In short: (§3)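 Rabbit reticulocyte lysate with ATP regeneration (10 mM phosphocreatine, 1 mM ATP, 17.5 IU creatine kinase) preincubated with compound 20 min on ice; firefly luciferase (100 nM) heat-denatured 40 °C 8 min, diluted 10-fold into lysate; 28 °C, triplicate aliquots luminescence-read at 0, 15, 30, 60 min; mean RLU or % of DMSO.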

[13] = molecular target: T1, Heat shock protein HSP90; test: Inhibition of HSP90 in human SKBR3 cells assessed as aggregation of intracellular HER2 at 1000 uM after 18 hrs by DAPI staining-based immunofluorescence microscopic analysis; format: cell-based; conditions: SK-BR-3
In short: (§4)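 SKBR3 in chamber slides adhered overnight, treated 18 h, fixed 4% paraformaldehyde, permeabilized 1% Triton X-100, goat-serum block; anti-HER2 (20 µg/mL) then Alexa Fluor 488 secondary (2 µg/mL) on ice, DAPI nuclear counterstain; imaged at 160× with identical exposures. GA 0.5 µM positive control.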

[14] = organism: Oryctolagus cuniculus; test: Inhibition of HSP90 in rabbit reticulocyte lysate assessed as inhibition of heat-denatured luciferase refolding at 500 uM by luminescence plate reader analysis; conditions: TDE = time-dependent effect; in short: as §3
[15] = system: SK-BR-3; test: Cell cycle arrest in human SKBR3 cells assessed as accumulation at S phase at 12.5 uM after 48 hrs by flow cytometric analysis (reference value: 19 +/- 6%); format: functional
[16] = organism: Oryctolagus cuniculus; test: Inhibition of HSP90 in rabbit reticulocyte lysate assessed as inhibition of heat-denatured luciferase refolding at 100 uM by luminescence plate reader analysis; conditions: TDE = time-dependent effect; in short: as §3
[17] = system: SK-BR-3; test: Cell cycle arrest in human SKBR3 cells assessed as accumulation at S phase at 25 uM after 48 hrs by flow cytometric analysis (reference value: 19 +/- 6%); format: functional
[18] = system: SK-BR-3; test: Cell cycle arrest in human SKBR3 cells assessed as accumulation at subG1 phase after 48 hrs by flow cytometric analysis; format: functional, cell-based
[19] = system: MCF7; test: Induction of HSP70 in human MCF7 cells by Western blot analysis; format: cell-based; in short: as §1
[20] = system: SK-BR-3; test: Cell cycle arrest in human SKBR3 cells assessed as accumulation at G0/G1 phase at 12.5 uM after 48 hrs by flow cytometric analysis (reference value: 54 +/- 2%); format: functional
[21] = system: SK-BR-3; test: Cell cycle arrest in human SKBR3 cells assessed as accumulation at G0/G1 phase at 25 uM after 48 hrs by flow cytometric analysis (reference value: 54 +/- 2%); format: functional
[22] = organism: Mus musculus; test: Inhibition of HSP90 in mouse 3T3-Y9-B12 cells assessed as activation of HSF1 at 0.78 to 25 uM after overnight incubation by GFP reporter gene assay relative to control; format: cell-based; in short: as §2
[23] = system: SK-BR-3; test: Cell cycle arrest in human SKBR3 cells assessed as accumulation at G2/M phase at 25 uM after 48 hrs by flow cytometric analysis (reference value: 21 +/- 1%); format: functional
[24] = molecular target: T1, Heat shock protein HSP90; test: Inhibition of HSP90 in human SKBR3 cells assessed as aggregation of intracellular HER2 at 25 uM after 18 hrs by DAPI staining-based immunofluorescence microscopic analysis; format: cell-based; conditions: SK-BR-3; in short: as §4
[25] = system: SK-BR-3; test: Cell cycle arrest in human SKBR3 cells assessed as accumulation at G2/M phase at 12.5 uM after 48 hrs by flow cytometric analysis (reference value: 21 +/- 1%); format: functional
[26] = system: SK-BR-3; test: Cell cycle arrest in human SKBR3 cells assessed as accumulation at subG1 phase at 12.5 to 25 uM by flow cytometric analysis; format: functional, cell-based; conditions: TDE = time-dependent effect
[27] = system: SK-BR-3; test: Cell cycle arrest in human SKBR3 cells assessed as accumulation at subG1 phase at 12.5 uM after 48 hrs by flow cytometric analysis (reference value: 7 +/- 1%); format: functional
[28] = system: SK-BR-3; test: Cell cycle arrest in human SKBR3 cells assessed as accumulation at subG1 phase at 25 uM after 48 hrs by flow cytometric analysis (reference value: 7 +/- 1%); format: functional
[29] = molecular target: T1, Heat shock protein HSP90; test: Inhibition of HSP90 in human MCF7 cells assessed as depletion of total HER2 protein level at 12.5 to 25 uM after 18 hrs by Western blot analysis; format: cell-based; in short: as §1
[30] = system: SK-BR-3; test: Cell cycle arrest in human SKBR3 cells assessed as accumulation at G2/M phase at 0.5 uM after 48 hrs by flow cytometric analysis (reference value: 21 +/- 1%); format: functional
[31] = system: SK-BR-3; test: Cell cycle arrest in human SKBR3 cells assessed as accumulation at S phase at 0.5 uM after 48 hrs by flow cytometric analysis (reference value: 19 +/- 6%); format: functional
[32] = organism: Oryctolagus cuniculus; test: Inhibition of HSP90 in rabbit reticulocyte lysate assessed as inhibition of heat-denatured luciferase refolding at 0.5 uM by luminescence plate reader analysis; conditions: TDE = time-dependent effect; in short: as §3
[33] = system: SK-BR-3; test: Cell cycle arrest in human SKBR3 cells assessed as accumulation at subG1 phase at 0.5 uM after 48 hrs by flow cytometric analysis (reference value: 7 +/- 1%); format: functional
[34] = system: SK-BR-3; test: Cell cycle arrest in human SKBR3 cells assessed as accumulation at G0/G1 phase at 0.5 uM after 48 hrs by flow cytometric analysis (reference value: 54 +/- 2%); format: functional

SMILES: COc1ccc(C(=O)Nc2c(OC)c3ccc(O[C@@H]4OC(C)(C)[C@H](OC)[C@@H](O)[C@H]4O)c(C)c3oc2=O)cc1CC=C(C)C
- growth inhibition (GI) [1]: Active
- inhibition [2]: 50%
- IC50 [3]: 19 µM
- inhibition [4]: 40%
- EC50 [5]: 41 µM
- IC50 [6]: 25 µM

SMILES: CO[C@@H]1[C@@H](OC(N)=O)[C@@H](O)[C@H](Oc2ccc3c(O)c(NC(=O)c4ccc(O)c(CC=C(C)C)c4)c(=O)oc3c2C)OC1(C)C [NOVOBIOCIN]
- Activity [7]: 38%
- fold change (FC) [8]: 1.5
- Activity [9]: 10%
- IC50 [3]: 357 µM
- inhibition [4]: inactive
- Activity [10]: 57%
- Activity [11]: 15%
- IC50 [6]: 350 µM
- inhibition [12]: Dose-dependent effect
- inhibition [13]: Active
- inhibition [14]: tde

SMILES: CO[C@@H]1[C@@H](OC(N)=O)[C@@H](O)[C@H](Oc2ccc3cc(NC(=O)c4cc5ccccc5[nH]4)c(=O)oc3c2C)OC1(C)C
- Activity [15]: 17%
- inhibition [16]: tde
- Activity [17]: 10%
- growth inhibition (GI) [1]: Active
- Activity [18]: Dose-dependent effect
- inhibition [2]: 50%
- Activity [19]: Active
- Activity [20]: 58%
- Activity [21]: 56%
- IC50 [3]: 6 µM
- fold change (FC) [22]: < 2
- inhibition [4]: 40%
- EC50 [5]: 20 µM
- Activity [23]: 10%
- inhibition [24]: Active
- IC50 [6]: 10 µM
- Activity [25]: 18%
- Activity [26]: tde
- Activity [27]: 8%
- inhibition [12]: Dose-dependent effect
- Activity [28]: 29%
- inhibition [29]: Active

SMILES: CO[C@@H]1[C@@H](OC(N)=O)[C@@H](O)[C@H](Oc2ccc3cc(NC(=O)c4ccc(O)c(CC=C(C)C)c4)c(=O)oc3c2C)OC1(C)C
- Activity [15]: 10%
- inhibition [16]: tde
- Activity [17]: 17%
- growth inhibition (GI) [1]: Active
- Activity [18]: Dose-dependent effect
- inhibition [2]: 50%
- Activity [20]: 62%
- Activity [21]: 43%
- IC50 [3]: 15 µM
- fold change (FC) [22]: < 2
- inhibition [4]: 40%
- EC50 [5]: 24 µM
- Activity [23]: 15%
- inhibition [24]: Active
- IC50 [6]: 17 µM
- Activity [25]: 9%
- Activity [26]: tde
- Activity [27]: 22%
- inhibition [12]: Dose-dependent effect
- Activity [28]: 48%
- inhibition [29]: Active

SMILES: COc1ccc(C(=O)Nc2c(OC)c3ccc(O[C@@H]4OC(C)(C)[C@H](OC)[C@@H](OC(N)=O)[C@H]4O)c(C)c3oc2=O)cc1CC=C(C)C
- growth inhibition (GI) [1]: Active
- inhibition [2]: 50%
- IC50 [3]: 18 µM
- inhibition [4]: 40%
- EC50 [5]: 38 µM
- IC50 [6]: 19 µM

SMILES: COC1=C2C[C@@H](C)C[C@H](OC)[C@H](O)[C@@H](C)/C=C(\C)[C@H](OC(N)=O)[C@@H](OC)/C=C\C=C(/C)C(=O)NC(=CC1=O)C2=O [GELDANAMYCIN]
- Activity [30]: 18%
- Activity [31]: 10%
- inhibition [32]: tde
- Activity [33]: 16%
- inhibition [12]: Dose-dependent effect
- Activity [34]: 65%

SMILES: CO[C@@H]1[C@@H](OC(=O)c2ccc(C)[nH]2)[C@@H](O)[C@H](Oc2ccc3c(O)c(NC(=O)c4cc5ccccc5[nH]4)c(=O)oc3c2C)OC1(C)C
- growth inhibition (GI) [1]: Active
- inhibition [4]: 40%
- EC50 [5]: > 50 µM
